This note sets out measurements from ChEMBL document CHEMBL3769316, “Discovery of novel heteroarylmethylcarbamodithioates as potent anticancer agents: Synthesis, structure-activity relationship analysis and biological evaluation” (Eur J Med Chem, 2016).

Calls of active or inactive are those of the source. The calls are words filed in the database; no cut-off is given here.

For orientation: IC50 means the concentration needed to halve the response being measured. A high value points to a need for much substance.

Assay type in all cases: functional, cell-based
The nature of experiment [1]: Cytotoxicity against human Bel7402 cells after 72 hrs by alamar blue assay. The note with it: Bel-7402, 72 h. The essentials: (§1)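 Cells seeded and cultured overnight, then exposed to compound at varying concentrations for 72 h. Cells were then incubated 2-4 h in medium containing 10% Alamar blue, and fluorescence was read at ex 530/em 590 nm. Dose-response curves used at least five concentrations, and IC50 (50% growth inhibition) was taken from these curves. Culture was at 37 °C.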

In the next experiment the test system is SK-BR-3. In words: Cytotoxicity against human SK-BR-3 cells after 72 hrs by alamar blue assay. The note with it: SK-BR-3, 72 h. Put shortly: as §1
The subject of a further experiment is MDA-MB-468. Nature of the experiment: Cytotoxicity against human MDA-MB-468 cells after 72 hrs by alamar blue assay. As to conditions: MDA-MB-468, 72 h. The essentials:
as §1
Background: Resazurin is reduced to fluorescent resorufin, in cell work by metabolically active cells.

A short description of experiment [2]: Cytotoxicity against human HL60 cells after 72 hrs by alamar blue assay. As to conditions: HL-60, 72 h. The essentials:
as §1

The subject of experiment [3] is PC-3. In words: Induction of mitotic arrest in human PC3 cells assessed as increase in supernumerary centrosome formation at 40 nM after 6 hrs using DAPI staining by immunofluorescence-based laser scanning confocal microscopy. Put shortly: (§2)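 PC-3 cells on confocal dishes were exposed 6 h to compound (2 µM) or taxol (40 nM), then fixed in 4% paraformaldehyde overnight at 4 °C and blocked. They were stained overnight at 4 °C with anti-β-tubulin and anti-γ-tubulin (1:100 each), then 1 h with Alexa Fluor 488/647 secondaries, and co-stained for DNA. Spindles and centrosomes were imaged by confocal microscopy.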

In experiment [4] the test system is PC-3. Nature of the experiment: Induction of mitotic arrest in human PC3 cells assessed as increase in multipolar spindle formation at 40 nM after 6 hrs using DAPI staining by immunofluorescence-based laser scanning confocal microscopy. The essentials: as §2
Experiment [5] concerns PC-3. Nature of the experiment: Induction of mitotic arrest in human PC3 cells assessed as increase in MPM-2 level at 40 nM after 24 hrs by Western blot method. Put shortly:
(§3)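 PC-3 cells were treated 24 h with compound (0.5-4 µM) or taxol (40 nM) as positive control, then lysed in RIPA with PMSF and protease inhibitors. Lysates were run on SDS-PAGE and transferred to PVDF, which was blocked with 5% milk for 1 h. Membranes were probed overnight at 4 °C for MPM-2 (1:1000), phospho-H3 (1:600) or β-actin (1:1000), followed by HRP secondary and chemiluminescence.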

In experiment [6] the test system is PC-3. Nature of the experiment: Induction of mitotic arrest in human PC3 cells assessed as increase in histone H3 phosphorylation at Ser10 at 40 nM after 24 hrs by Western blot method. The essentials: as §3

As for `S=C(NCc1cccnc1)SCCc1nnc(-c2cc[nH]c2)o1`, the IC50 in experiment [1] amounted to 1.17 µM; with SK-BR-3, 0.82 µM; with MDA-MB-468, 2.04 µM.
The matching figures for `S=C(NCc1cccnc1)SCCc1nc2ccccc2s1`: 3.56 µM, 1.39 µM and 9.71 µM.
For `N#CCCSC(=S)NCc1cnc(N2CCOCC2)nc1`, the figures for the IC50 in experiment [2] and in experiment [1] were 5.03 µM and 22.4 µM, respectively.
Consider `N#CCCSC(=S)NCc1nnc(-c2ccccc2)s1`, for which the IC50 worked out at 11.8 µM in experiment [2] and 18.7 µM in experiment [1].
For `CC(=O)CCSC(=S)NCc1cccnc1`, the IC50 in experiment [1] is 3.43 µM; with SK-BR-3, 1.12 µM; in the experiment on MDA-MB-468, 4.22 µM.
The like results for `Fc1ccccc1-c1nnc(CCSC(=S)NCc2cccnc2)o1` were, in that order, 5.54 µM, 4.69 µM and 3.42 µM.
The like results for `S=C(NCc1cccnc1)SCCc1nnn[nH]1` were, in that order, 57.7 µM, above 100 µM and above 100 µM.
Turning to `N#CCCSC(=S)NCc1nnc(-c2ccccc2)o1`, the figures for the IC50 in experiment [2] and in experiment [1] were 14.2 µM and 25.7 µM, respectively.
The like results for `CN1CCOc2cc(CNC(=S)SCCC#N)cnc21` were, in that order, 82.8 µM and 327 µM.
For the molecule `S=C(NCc1cccnc1)SCCc1nnc(-c2ccsc2)o1`, the IC50 in experiment [1] is 1.23 µM; in the experiment with SK-BR-3, 1.03 µM; in the experiment with MDA-MB-468, 3.26 µM.
Turning to `Cc1nc(-c2ccccc2)oc1CNC(=S)SCCC#N`, the IC50 in experiment [2] is 7.88 µM; in experiment [1], 17.9 µM.
Regarding `S=C(NCc1cccnc1)SCCc1nnc(-c2ccc3ncccc3c2)o1`, the IC50 in experiment [1] was 1.79 µM; in the experiment with SK-BR-3, 0.85 µM; in the experiment on MDA-MB-468, 1.69 µM.
The matching figures for `O=[N+]([O-])c1ccc(-c2nnc(CCSC(=S)NCc3cccnc3)o2)cc1`: 1.84 µM, 1.54 µM and 4.6 µM.
The like results for `S=C(NCc1cccnc1)SCCc1nnc(-c2ccc3ccccc3n2)o1` were, in that order, 1.95 µM, 0.79 µM and 3.5 µM.
The like results for `O=C(O)CCSC(=S)NCc1cccnc1` were, in that order, 7.42 µM, 7.97 µM and 9.32 µM.
On to `Cc1cc(CNC(=S)SCCC#N)n(C)n1`, for which the IC50 in experiment [2] is 4.17 µM; in experiment [1], 4.26 µM.
Take `S=C(NCc1cccnc1)SCCc1nc(-c2ccccc2)no1`: the IC50 in experiment [1] was 2.8 µM; in the experiment on SK-BR-3, 1.29 µM; in the experiment with MDA-MB-468, 10.1 µM.
As to `CCOP(=O)(CCSC(=S)NCc1cccnc1)OCC`, the IC50 was 50.8 µM in experiment [1], 51 µM in the experiment with SK-BR-3 and 60.4 µM with MDA-MB-468.
The like results for `O=C(CCSC(=S)NCc1cccnc1)NCc1ccccc1` were, in that order, above 100 µM, above 100 µM and above 100 µM.
The like results for `COc1ccc(-c2nnc(CCSC(=S)NCc3cccnc3)o2)cc1` were, in that order, 1.54 µM, 2.96 µM and 5.22 µM.
Turning to `S=C(NCc1cccnc1)SCCc1nnc(-c2cnccn2)o1`, the IC50 in experiment [1] was 1.43 µM; in the experiment on SK-BR-3, 1.29 µM; with MDA-MB-468 it was 1.71 µM.
The like results for `NC(=O)CCSC(=S)NCc1cccnc1` were, in that order, 3.33 µM, 1.16 µM and 4.63 µM.
For the molecule `S=C(NCc1cccnc1)SCCc1nnc(-c2cc3ccccc3s2)o1`, the IC50 is 6.89 µM in experiment [1], 5.32 µM with SK-BR-3 and 6.77 µM with MDA-MB-468.
The like results for `OCCSC(=S)NCc1cccnc1` were, in that order, 3.65 µM, 1.32 µM and 6.61 µM.
On to `N#CCCSC(=S)NCc1cncs1`, for which the IC50 came to 109 µM in experiment [2] and 296 µM in experiment [1].
As to `N#CCCSC(=S)NCc1cccnc1`, the half-inhibitory concentration (IC50) in experiment [2] amounted to 0.74 µM; in experiment [1] it was 1.03 µM; with SK-BR-3 it was 2.84 µM; in the experiment with MDA-MB-468 it was 9.53 µM.
In the case of `S=C(NCc1cccnc1)SCCc1nc2ccccc2[nH]1`, the concentration for half-maximal inhibition (IC50) is 9.3 µM in experiment [1], 1.69 µM in the experiment with SK-BR-3 and 11.5 µM with MDA-MB-468.
As to `CC(=O)O[C@H]1C(=O)[C@@]2(C)[C@H]([C@H](OC(=O)c3ccccc3)[C@]3(O)C[C@H](OC(=O)[C@H](O)[C@@H](NC(=O)c4ccccc4)c4ccccc4)C(C)=C1C3(C)C)[C@]1(OC(C)=O)CO[C@@H]1C[C@@H]2O`, the outcome with PC-3 [3], in the experiment on PC-3 [4], with PC-3 [5] and in the experiment on PC-3 [6] was Active.
For the molecule `N#CCCSC(=S)NCc1cnc2ccccc2c1`, the IC50 in experiment [2] was determined as 5.18 µM; in experiment [1] it was 96.4 µM.
The matching figures for `Cn1cccc1CNC(=S)SCCC#N`: 282 µM and 227 µM.
In the case of `S=C(NCc1cccnc1)SCCc1nnc(-c2cccnc2)o1`, the IC50 worked out at 1.37 µM in experiment [1], 0.8 µM with SK-BR-3 and 3.16 µM with MDA-MB-468.
`Cc1c(CNC(=S)SCCC#N)cnn1-c1ccccc1`: the IC50 in experiment [2] came to 6.05 µM; in experiment [1] it was 24.9 µM.
Take `CCCCOC(=O)CCSC(=S)NCc1cccnc1`: the figures for the IC50 (in experiment [1]; in the experiment with SK-BR-3; in the experiment on MDA-MB-468) were 6.35 µM, 4.46 µM and 12.8 µM, respectively.
The like results for `S=C(NCc1cccnc1)SCCc1nc2ccccc2o1` were, in that order, 2.88 µM, 0.82 µM and 4.3 µM.
The matching figures for `S=C(NCc1cccnc1)SCCc1nnc(-c2ccco2)o1`: 1.59 µM, 0.81 µM and 3.32 µM.
For `S=C(NCc1cccnc1)SCCn1nc2ccccc2n1`, the IC50 in experiment [1] was determined as 2.66 µM; in the experiment with SK-BR-3, 0.98 µM; in the experiment with MDA-MB-468, 11.6 µM.
The like results for `O=S(=O)(O)CCCSC(=S)NCc1cccnc1` were, in that order, 6.59 µM, 6.77 µM and 11.1 µM.
The matching figures for `CC1(C)OB(CCCSC(=S)NCc2cccnc2)OC1(C)C`: 4.27 µM, 6.82 µM and 6.62 µM.
The matching figures for `FC(F)(F)c1ccc(-c2nnc(CCSC(=S)NCc3cccnc3)o2)cc1`: 1.22 µM, 2.4 µM and 5.49 µM.
For `Cc1cc(-c2nnc(CCSC(=S)NCc3cccnc3)o2)no1`, the figures for the IC50 (in experiment [1]; with SK-BR-3; in the experiment with MDA-MB-468) were 1.68 µM, 1.73 µM and 6.14 µM, respectively.
The like results for `S=C(NCc1cccnc1)SCCc1nnc(-c2ccc(Cl)cc2)o1` were, in that order, 1.26 µM, 0.86 µM and 1.98 µM.
The like results for `S=C(NCc1cccnc1)SCCc1nnc(-c2cccs2)o1` were, in that order, 1.34 µM, 1.07 µM and 3.41 µM.
